Assay results from paper PMC4074512 (European journal of pharmacology, 2014).
In brackets after ≈: the same amount, converted by molar mass. Read-outs that look alike come from different tables or passages of the source. Each block holds one compound with its values, some of them ahead of it.

What was measured:
MDCKII cells [1] = assay: In vitro cytotoxicity, MTT assay, MDCKII cells; assay type: cell-based, Canine; conditions: 48 h, n = 8, mean ± SD
Outline: (§1)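 Parental and PGP1-overexpressing MDCKII cells seeded at 5 × 10^3 per well, incubated 24 h at 37°C/5% CO2, then exposed 48 h to serial concentrations of DMSO-dissolved compound (DMSO ≤1% v/v). MTT (5 mg/ml solution) was added for 4 h at 37°C, formazan dissolved in DMSO, absorbance read at 595 nm; IC50 derived; mean ± SD.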

MDCKII cells [2] = assay: Calcein-AM uptake assay in MDCKII cells; assay type: cell-based, Canine; conditions: MDCKII cells without PGP1 expression, calcein-AM 1 μM
[3] = system: PGP1 overexpressing MDCKII cells; assay: In vitro cytotoxicity, MTT assay, PGP1 overexpressing MDCKII cells; assay type: cell-based, Canine; conditions: 48 h, n = 8, mean ± SD
Outline: as §1

MDCKII monolayers = assay type: in vitro ADME, Canine; conditions: MDCKII monolayers; for Efflux ratio after EDTA treatment compared to non-EDTA treatment groups: all test groups; for Papp (a–b) / Papp (b-a): without EDTA treatment
Outline: (§2)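 MDCKII cells seeded at 2.0 × 10^5 per polycarbonate insert (1.12 cm2, 0.4 μm) and grown 7 days; monolayers used only if TEER > 200 Ωcm2. Flux run in both directions per the Caco-2 protocol: HBSS/25 mM HEPES pH 7.4, 37°C, 2 h, serial sampling. Optional pretreatment: 5 μM EDTA in Ca/Mg-free HBSS, both sides, 5 min at 37°C, then washed. Compound by HPLC-UV, lucifer yellow by fluorescence (485/535 nm); n = 3.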

[4] = Bidirectional flux of EFdA in Caco-2 cell monolayers; assay type: in vitro ADME; conditions: human, Caco-2, pH 7.4
Outline: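 Caco-2 cells seeded at 2.0 × 10^5 per polycarbonate insert (1.12 cm2, 0.4 μm) and differentiated 21 days. Monolayers were washed and pre-incubated 20 min at 37°C in HBSS, then TEER was read. Donor (apical or basolateral) held 25, 100 or 400 μM compound in HBSS/25 mM HEPES pH 7.4; 2 h at 37°C with shaking, sampled 0–120 min. HPLC-UV at 260 nm. Papp = (dQ/dt)/(A×C0); efflux ratio = Papp(b-a)/Papp(a-b); n = 3.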

[5] = ref Zhang et al., 2013, cited from earlier work
[6] = ref Zhang et al., 2013; cited from earlier work
Caco-2 monolayers = conditions: pH from 5.5 to 7.4, ref Zhang et al., 2013; cited from earlier work
[7] = system: human ectocervical tissues; conditions: three separate human ectocervical tissues; ref Zhang et al., 2013; cited from earlier work
[8] = assay type: in vitro ADME, Canine; conditions: dog, MDCK
Outline: as §2

ABCB1 transporter (PGP1) = ABCB1 transporter (PGP1) (Homo sapiens, UniProt P08183); assay type: cell-based; conditions: PGP1 overexpressing MDCKII cells, even at 200 μM
Chain of ABCB1 transporter (PGP1) (P08183 whole entry): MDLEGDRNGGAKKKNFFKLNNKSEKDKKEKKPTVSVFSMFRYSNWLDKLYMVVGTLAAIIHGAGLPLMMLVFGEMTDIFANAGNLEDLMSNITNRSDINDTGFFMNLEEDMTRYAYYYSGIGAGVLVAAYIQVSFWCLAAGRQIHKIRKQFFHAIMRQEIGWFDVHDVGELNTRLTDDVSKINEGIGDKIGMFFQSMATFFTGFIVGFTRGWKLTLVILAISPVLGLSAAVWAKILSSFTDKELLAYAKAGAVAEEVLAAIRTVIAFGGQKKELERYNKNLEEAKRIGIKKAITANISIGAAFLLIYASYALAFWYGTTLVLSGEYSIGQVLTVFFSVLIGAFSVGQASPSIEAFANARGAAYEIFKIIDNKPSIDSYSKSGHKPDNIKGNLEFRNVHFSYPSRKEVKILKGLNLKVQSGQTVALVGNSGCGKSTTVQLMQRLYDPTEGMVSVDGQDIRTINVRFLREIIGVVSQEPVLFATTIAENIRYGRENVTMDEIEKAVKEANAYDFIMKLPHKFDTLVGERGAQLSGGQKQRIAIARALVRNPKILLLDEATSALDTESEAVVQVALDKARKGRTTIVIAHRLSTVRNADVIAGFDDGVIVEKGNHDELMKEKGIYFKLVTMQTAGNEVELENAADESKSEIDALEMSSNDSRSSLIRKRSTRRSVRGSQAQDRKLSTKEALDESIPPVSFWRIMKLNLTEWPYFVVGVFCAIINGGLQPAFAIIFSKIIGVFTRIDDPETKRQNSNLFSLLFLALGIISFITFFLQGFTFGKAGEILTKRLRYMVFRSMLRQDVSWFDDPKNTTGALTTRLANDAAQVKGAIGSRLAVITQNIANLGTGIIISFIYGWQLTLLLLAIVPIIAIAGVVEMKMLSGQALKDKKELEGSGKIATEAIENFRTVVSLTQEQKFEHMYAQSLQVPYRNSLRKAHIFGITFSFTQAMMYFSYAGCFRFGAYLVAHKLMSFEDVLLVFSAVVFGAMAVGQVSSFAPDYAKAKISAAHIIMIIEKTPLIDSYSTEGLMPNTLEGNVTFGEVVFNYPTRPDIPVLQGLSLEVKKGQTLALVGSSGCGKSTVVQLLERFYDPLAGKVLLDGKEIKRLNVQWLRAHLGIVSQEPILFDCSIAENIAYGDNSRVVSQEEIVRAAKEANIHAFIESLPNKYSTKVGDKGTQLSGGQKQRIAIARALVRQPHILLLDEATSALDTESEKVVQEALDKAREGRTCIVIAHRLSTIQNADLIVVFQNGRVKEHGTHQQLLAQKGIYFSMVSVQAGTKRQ

Compound: Ivermectin
IC50 (MDCKII cells [1]): 20 ± 2.91 µM | PGP1 inhibitory response (calcein fluorescence) (MDCKII cells [2]): no obvious PGP1 inhibitory response | IC50 [3]: 12.2 ± 0.87 µM

Efflux ratio after EDTA treatment compared to non-EDTA treatment groups (MDCKII monolayers): higher | Papp (a–b) (MDCKII monolayers; 25 μM): 3.76 ± 0.12 × 10^−7cm/s | Papp (b-a) (MDCKII monolayers; 25 μM): 4.14 ± 0.40 × 10^−7cm/s | Papp (a–b) (MDCKII monolayers; 100 μM): 1.70 ± 0.06 × 10^−7cm/s | Papp (b-a) (MDCKII monolayers; 100 μM): 2.05 ± 0.12 × 10^−7cm/s | Papp (a–b) (MDCKII monolayers; 400 μM): 1.77 ± 0.31 × 10^−7cm/s | Papp (b-a) (MDCKII monolayers; 400 μM): 2.07 ± 0.46 × 10^−7cm/s
Compound: Lucifer yellow [LY]

Compound: C=C[C@H]1C[N@@]2CC[C@H]1C[C@@H]2[C@@H](O)c1ccnc2ccc(OC)cc12 [Quinidine]
PGP1 inhibitory response (calcein fluorescence) (MDCKII cells [2]): no obvious PGP1 inhibitory response

efflux ratio at 2 h [4]: > 2 | efflux ratio at 2 h, 100 μM [4]: 5.7 | efflux ratio at 2 h, 400 μM [4]: 2.5 | Efflux ratio after EDTA treatment compared to non-EDTA treatment groups (MDCKII monolayers): higher | Papp A→B [8]: < 1 ×10⁻⁶ cm/s | efflux ratio [8]: ~1 | PGP1 inhibitory effect (ABCB1 transporter (PGP1)): lack of observed PGP1 inhibitory effect
Compound: C#C[C@]1(CO)O[C@@H](n2cnc3c(N)nc(F)nc32)C[C@@H]1O [EFdA, 4′-ethynyl-2-fluoro-2′-deoxyadenosine]
Change in solubility ([5]; pH from 6 to 9): no obvious change | Solubility in water [5]: 1000 µg/mL (≈ 3.41 mM) | Log Po/w [6]: −1.2 | pH dependence of transport (Caco-2 monolayers): independent of pH | Papp [7]: < 1 ×10⁻⁶ cm/s
